Assay outcomes (PubChem BioAssay)
PMI act: activators of human PMI, primary screen, biochemical, fluorescence intensity, near-Km mannose 6-phosphate; Mannose-6-phosphate isomerase (Homo sapiens), P34949; purified human PMI, coupled resazurin fluorescence, 20 min; active compounds read high; 1 = vehicle control, 0 substrate-free wells; activation factor at 20 µM; actives 0.005% (n = 190,000);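 active means activation factor of 2 or more at 20 µM, relative to plate controls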
PMI act satM6P: human PMI activators, high substrate, primary screen, biochemical, fluorescence intensity, near-saturating mannose 6-phosphate; actives 0.34% (n = 190,000); activation factor at 20 µM; coupled PMI enzyme assay, resazurin fluorescence, 20 min; active compounds read high; 1 = untreated enzyme, 0 = substrate-free blank; AID 1216, 2008;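 active means activation factor of 2 or more at 20 µM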
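assay system = human phosphomannose isomerase with PGI, G6PDH, diaphorase coupling enzymes | quantity = 15 ng/mL PMI | incubation = enzyme reaction with compound 20 min at room temperature | medium = HEPES pH 7.4 buffer with MgCl2 and Tween-20 | compound dosing = one concentration, 20 µM, in 1% DMSO | measured by = Diaphorase-driven resazurin-to-resorufin fluorescence, excitation 544, emission 590 nm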
ABCB1 inh: ABCB1 efflux pump inhibitors, primary screen, cell-based, multiplex, flow cytometry, ABCG2 counter-screen. inhibition, % at 6.6 µM. CCRF-Adr cells, JC-1 efflux. actives 0.067% (n = 190,000). AID 1326, 2008; in the data active means inhibition above about 40%;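 further: 0% = vehicle and 100% = reference inhibitor; higher value means more JC-1 retained so stronger ABCB1 efflux block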
KCC2 mod: KCC2 cotransporter modulators, thallium flux, primary screen, cell-based, HEK293 KCC2, FluoZin-2 fluorescence, MLSMR; KCC2 cells, thallium flux FluoZin-2 fluorescence; B-score of Tl+ flux slope (higher = more flux/activation; lower = inhibition) at 10 µM; actives 2.2% (n = 190,000);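 active means thallium flux slope and its plate-corrected score both differing from the plate sample mean at a set confidence after two filtering rounds, in either direction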;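 further: slope of fluorescence scaled to starting intensity during 10 to 20 s after thallium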
ABCG2 block: ABCG2 efflux pump inhibitors, primary screen, multiplex with ABCB1, IgMXP3 cells, flow cytometry. Broad substrate specificity ATP-binding cassette transporter ABCG2 (Homo sapiens), Q9UNQ0. JC-1 efflux. inhibition, % at 6.6 µM. actives 0.1% (n = 190,000);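 active means inhibition above 80%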;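 further: 0% = DMSO and 100% = nicardipine control wells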
Target sequence (Q9UNQ0 whole entry, looked up): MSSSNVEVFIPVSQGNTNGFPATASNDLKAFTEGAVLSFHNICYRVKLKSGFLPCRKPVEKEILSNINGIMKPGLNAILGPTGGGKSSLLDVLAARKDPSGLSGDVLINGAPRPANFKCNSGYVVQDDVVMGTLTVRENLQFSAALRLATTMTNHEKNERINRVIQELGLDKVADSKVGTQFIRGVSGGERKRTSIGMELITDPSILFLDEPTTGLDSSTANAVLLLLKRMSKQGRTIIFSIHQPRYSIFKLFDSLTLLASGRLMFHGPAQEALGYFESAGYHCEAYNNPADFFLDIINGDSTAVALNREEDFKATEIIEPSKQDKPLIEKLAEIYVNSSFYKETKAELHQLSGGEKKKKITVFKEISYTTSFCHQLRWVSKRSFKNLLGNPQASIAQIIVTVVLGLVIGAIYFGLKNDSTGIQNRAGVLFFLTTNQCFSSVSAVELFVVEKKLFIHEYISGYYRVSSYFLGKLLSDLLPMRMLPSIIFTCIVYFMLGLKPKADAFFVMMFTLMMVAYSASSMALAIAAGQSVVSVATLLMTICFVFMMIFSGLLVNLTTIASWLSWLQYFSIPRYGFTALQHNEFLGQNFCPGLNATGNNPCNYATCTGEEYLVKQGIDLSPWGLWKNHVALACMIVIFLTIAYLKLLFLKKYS
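Test system: IgMXP3 (ABCG2) plus far-red-tagged CCRF-Adr (ABCB1) cells / Amount: 3 million cells/mL in well / Reagent: JC-1 transporter substrate / Timing: 10 min compound exposure, 25 °C / Signal: flow cytometry, 530 nm JC-1 signal / Read-out: percent efflux inhibition, scaled nicardipine 100% to DMSO 0% / Benchmarks: nicardipine as high control, DMSO as low control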
ROMK primary: ROMK potassium channel modulators, primary screen, cell-based, thallium flux, MLSMR library. Tet-inducible ROMK, thallium flux fluorescence; actives lie on both sides. AID 1918, 2009. actives 2% (n = 130,000). B-score at 10 µM. ATP-sensitive inward rectifier potassium channel 1 (Homo sapiens), P48048;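 active means signal ratio slope over the read window, or its plate-corrected B-score, at least 3 SD from the plate mean, either direction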;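 further: B-score of the F/F0 ratio slope over 7 to 12 s after thallium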
KCC2 secondary: KCC2 modulators in sodium-free buffer, confirmation, cell-based, HEK293 KCC2, thallium flux, secondary assay. shares compounds with KCC2 mod. FluoZin2 fluorescence; active compounds read high. normalised thallium flux (F/F0 slope) at 10 µM. actives 15% (n = 3,700). AID 1713, 2009;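 active means thallium flux slope above the same plate's solvent-only control mean plus 3 SD; inconclusive means the two replicate wells disagree; inactive means no significant difference from solvent-only control wells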
KCC2 bumet counter: thallium flux persisting under bumetanide in KCC2 cells, confirmation, counter-screen for KCC2 modulator project, cell-based, HEK293 KCC2, FluoZin2, secondary assay 3 | shares compounds with KCC2 mod | HEK293-KCC2 + bumetanide/ouabain; active compounds read high | normalized thallium flux at 10 µM | actives 49% (n = 3,700);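 active means thallium entry rate above the same plate's blocked-transporter control wells by more than 3 SD; inconclusive means the two repeat wells disagree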;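 further: raw slope of fluorescence over initial fluorescence between 10 and 20 s after thallium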
KCC2 secondary2: KCC2 modulators without ouabain present, confirmation, cell-based, HEK293 KCC2, thallium flux, FluoZin2, secondary assay 2; shares compounds with KCC2 mod; normalized thallium flux at 10 µM; thallium flux FluoZin2 fluorescence; actives lie on both sides; F/F0 rise rate, 10–20 s post-thallium; actives 23% (n = 3,700); AID 1715, 2009;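 active means thallium flux slope more than 3 SD above or below the plate's solvent-only control mean, mostly below; inconclusive means the two repeat wells disagreed; inactive means no significant shift from solvent-only controls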;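 further: raw slope with 0.1% DMSO as baseline and bumetanide as block control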
HEK293 Tl flux: thallium flux modulation in parental HEK cells, confirmation, counter-screen for KCC2 modulator project, cell-based, counterscreen 1. shares compounds with KCC2 mod. HEK293 parental cells, thallium flux FluoZin2, ouabain; baseline-ratio fluorescence slope, 10–20 s after thallium. thallium flux rate (normalised fluorescence) at 10 µM. actives 46% (n = 3,700);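 active means thallium flux rate significantly above the same plate's solvent-only control wells, beyond their mean plus 3 SD; inconclusive means the two replicate wells gave conflicting results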
KCC2 ouabain: KCC2 inhibitors and activators, ouabain retest, confirmation, HEK-KCC2 cells | HEK293-KCC2, thallium flux FluoZin2 fluorescence; bidirectional: low = inhibitor, high = activator | actives 48% (n = 3,700) | shares compounds with KCC2 mod | AID 1717, 2009 | raw Tl+ flux slope (below DMSO = inhibition, above = activation) at 10 µM;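 active means thallium flux slope beyond 3 SD from same-plate DMSO control mean in most replicates, usually higher, sometimes lower; inconclusive means repeat tests gave conflicting results; inactive means no significant difference from controls in most replicates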;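 further: slope of initial-normalized fluorescence between seconds 10 and 20 after thallium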
HEK293 Tl flux2: native HEK Tl+ uptake effects, second counter-screen – HEK cells, counterscreen 2, counter-screen for KCC2 modulator project, confirmation | shares compounds with KCC2 mod | actives 33% (n = 3,700) | HEK293 parental, thallium flux FluoZin-2 fluorescence slope | thallium flux slope at 10 µM;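 active means thallium flux slope above the same plate's solvent-control mean plus 3 SD in both duplicate wells; inconclusive means duplicate wells that disagreed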;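 further: run without ouabain in cells lacking the KCC2 cotransporter; slope of fluorescence scaled to its starting value between 10 and 20 s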
Starred values were filed as active, the others as inactive; ? = inconclusive; / = no result given. The list is not random: actives were taken first. Their share in the collection is about 3.3%.

SMILES	PMI act	PMI act satM6P	ABCB1 inh	KCC2 mod	ABCG2 block	ROMK primary	KCC2 secondary	KCC2 bumet counter	KCC2 secondary2	HEK293 Tl flux	KCC2 ouabain	HEK293 Tl flux2
CCC1CCCCN1S(=O)(=O)c1ccc(C(=O)Nc2nnc(-c3ccccc3Cl)o2)cc1 (centres undefined)	1.2	1.2	0	19*	0	/	0.015*	0.071*	0.031	0.034*	0.042*	?
CC1(C)CC(n2c(=S)[nH]c3ccccc3c2=O)CCO1 (centres undefined)	0.9	0.9	1	14*	5	/	0.012	0.035*	0.032	0.022*	0.031*	?
COc1ccc(OC)c(NC(=O)C(=O)NNC(=O)C23CC4CC(CC(C4)C2)C3)c1	/	/	/	135*	/	/	0.044*	0.11*	0.071*	0.1*	0.081*	0.045*
O=C(NN1CCOCC1)C12CC3CC(CC(C3)C1)C2	1	1	1	0.29	3	0.35	/	/	/	/	/	/
COc1ccc(CC(=O)N2CCN(C(=O)c3ccco3)CC2)cc1	0.9	0.9	0	0.061	0	/	/	/	/	/	/	/
COc1ccc(CN(C(=O)c2ccc(-c3ccccc3)[nH]2)C(C(=O)NC(C)(C)C)c2ccncc2)cc1 (centres undefined)	1	1	-1	-4.9*	-2	0.027	0.0085	0.0072	?	0.0073	0.016*	0.01
CCOc1ccc(/C=C2\SC(=S)N(NS(=O)(=O)c3ccc(C)cc3)C2=O)cc1OC	/	/	/	24*	/	/	0.0065	0.039*	0.029	0.021*	?	0.014*
Cc1ccccc1C(=O)Nc1ccccc1C(=O)N/N=C\c1ccco1	1	1	1	0.27	28	-0.014	/	/	/	/	/	/
O=C(Nc1c(C(=O)Nc2ccccc2)cnn1-c1ccccc1)c1ccco1	0.9	0.9	0	/	0	0.037	/	/	/	/	/	/
NC(=O)C1CCCN(C(=S)Nc2cccc3ccccc23)C1 (centres undefined)	1	0.9	0	-0.62	0	/	/	/	/	/	/	/
CC(C)CC(CC(C)C)=NNC(=O)c1ccc2c(c1)OCO2	1	1.1	0	3.9*	2	-0.092	0.0061	0.0049	0.029	0.008	0.018	0.0098
O=C1CCN(S(=O)(=O)c2cccs2)c2ccc(C(F)(F)F)cc2N1	1.1	1	0	-0.48	0	0.24	/	/	/	/	/	/
S=C(Nc1ccccc1)Nc1ccccc1-n1cccc1	/	/	/	8.5*	/	/	0.014*	0.05*	0.039	0.017*	?	0.016*
O=C(O)CCC(=O)N1CCc2cc(S(=O)(=O)N3CC=C(c4ccccc4)CC3)ccc21	0.9	0.9	-2	-3.1	-3	/	/	/	/	/	/	/
Cc1ccc(S(=O)(=O)c2cnc(-c3ccccc3)nc2N2CCCCC2)cc1	0.8	0.9	2	-0.035	2	-0.26	/	/	/	/	/	/
COc1ccccc1/C=C/C=N/n1c(-c2ccco2)n[nH]c1=S	/	/	/	1.5	/	/	/	/	/	/	/	/
O=C1CC(O)(C(F)(F)F)Oc2c1ccc1ccccc21 (centres undefined)	0.8	0.9	1	46*	0	/	0.0088	0.077*	0.065*	0.059*	0.067*	0.061*
O=C(Nc1ccccc1Cl)c1ccccc1Cl	0.9	0.9	1	0.65	3	/	/	/	/	/	/	/
Cc1ccc(-n2c(=O)c3c4c(sc3n3c(=S)[nH]nc23)CCC4)cc1	/	/	/	-1.3	/	/	/	/	/	/	/	/
O=C(C[n+]1cc(-c2ccc(F)cc2)n2c1CCC2)Nc1nc(-c2ccc(F)cc2)cs1	1.1	1	0	-2.7	0	/	/	/	/	/	/	/
O=C(NC(=S)Nc1cccc2cnccc12)c1ccccc1	0.8	0.5	1	1.5	5	0.55	/	/	/	/	/	/
CC(C)CCn1c(COc2ccccc2)n[nH]c1=S	0.9	0.9	0	6.2*	1	-0.76	0.0096	0.03*	0.029	0.014*	0.026	0.011*
CCC(C)C(NC(=O)OC(C)(C)C)C(=O)NC(C(=O)N1CCCC1C(N)=O)C(C)CC (centres undefined)	1.1	1	0	0.052	0	/	/	/	/	/	/	/
Cc1nn(-c2ccc(F)cc2)c(C)c1NS(=O)(=O)c1ccc(Cl)cc1	0.9	0.9	1	-4.6*	2	/	0.0057	0.0049	0.022*	0.0068	?	0.01
CC(C)CC(=O)Nc1ccc(C(=O)CN2CCC(C)CC2)cc1	1.5	1.4	0	-0.089	0	-0.12	/	/	/	/	/	/
CCc1cc(C(=O)c2ccccc2OC)c(N)s1	1	1	0	0.11	1	/	/	/	/	/	/	/
O=C(/C=C/c1ccc(F)cc1)NC(=S)N1CCOCC1	/	/	0	1.7	1	0.49	/	/	/	/	/	/
